Data reported in ChEMBL document CHEMBL4118104, “Design, Synthesis, and Evaluation of Orally Bioavailable Quinoline-Indole Derivatives as Innovative Multitarget-Directed Ligands: Promotion of Cell Proliferation in the Adult Murine Hippocampus for the Treatment of Alzheimer's Disease” (J Med Chem, 2018).
Activity calls are given as the source filed them. No cut-off for these calls is given here.

Tests used:
[1] = Permeability of compound at 100 ug/ml after 10 hrs by PAMPA assay; format: ADME; settings: read-out: permeability
PC-12 [2] = test: Induction of rat PC12 cell proliferation at 0.5 to 50 uM after 72 hrs by microscopic analysis; format: functional, cell-based
Method in brief: (§1)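 Undifferentiated PC12 cells cultured 72 h with compound at 0.5–50 µM (images at 10 µM) or with NGF 50 ng/ml, then examined under a digital microscope.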

PC-12 [3] = test: Cytotoxicity against rat undifferentiated PC12 cells at 0.5 to 50 uM after 72 hrs by MTT assay; format: cell-based; settings: pc-12, 72 h
SH-SY5Y = test: Neuroprotective activity against t-BuOOH-induced oxidative stress in human SH-SY5Y cells assessed as inhibition ROS accumulation pre-incubated for 24 hrs before t-BuOOH challnge for 30 mins by DCFH-DA probe based fluorescence assay; format: functional, cell-based
Method in brief: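 SH-SY5Y cells; test agents at 1–0.01 µM, oxidative stress induced by tert-butyl hydroperoxide; intracellular ROS read by DCFH-DA fluorescence; at least three independent experiments in sextuplicate; EC50 derived.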

[4] = Metabolic stability in Sprague-Dawley rat liver microsomes assessed as metabolic rate constant at 100 uM up to 180 mins by HPLC-UV analysis; settings: 3 h
PC-12 [5] = test: Induction of rat PC12 cell proliferation at 10 uM after 72 hrs by microscopic analysis; format: functional, cell-based; method in brief: as §1

Row | SMILES | Papp at 10 h, 100 ug/ml [1] [×10⁻⁶ cm/s] | Activity (PC-12 [3]) | also measured
1 | Oc1c(Cl)cc(Cl)c2ccc(-c3cc4cc(F)ccc4[nH]3)nc12 | 5.3 |  | Activity (PC-12 [2]): inactive
2 | Oc1c(Cl)cc(Cl)c2ccc(-c3cc4cc5c(cc4[nH]3)OCO5)nc12 | 4.9 | Non-Toxic | EC50 (SH-SY5Y): 330 nM
3 | C[C@]12CC[C@H]3[C@@H](CCC4=CC(=O)CC[C@@]43C)[C@@H]1CC[C@@H]2O [TESTOSTERONE] |  |  | K [4]: 0.3132 min⁻¹
4 | Oc1c(Cl)cc(Cl)c2ccc(-c3cc4ccccc4[nH]3)nc12 | 6.6 |  | Activity (PC-12 [2]): inactive
5 | COc1cc2cc(-c3ccc4cccc(O)c4n3)[nH]c2cc1OC | 5.2 |  | 
6 | Oc1c(Cl)cc(Cl)c2ccc(-c3cc4cc(Cl)ccc4[nH]3)nc12 |  |  | Activity (PC-12 [2]): Active; Activity (PC-12 [5]): Active
7 | Oc1ccc(-c2cc3ccccc3[nH]2)c2cccnc12 | 12.8 | Toxic | 
8 | Oc1cccc2ccc(-c3cc4cc(F)ccc4[nH]3)nc12 | 10.6 |  | 
9 | Oc1ccc2[nH]c(-c3cc(Cl)c(O)c4ncccc34)cc2c1 | 6.8 | Toxic | 
10 | Oc1ccc2[nH]c(-c3ccc(O)c4ncccc34)cc2c1 | 9.1 | Toxic | 
11 | Oc1cccc2ccc(-c3cc4cc(Cl)ccc4[nH]3)nc12 | 9.8 | Toxic | 
12 | CN(C)CCCN1c2ccccc2Sc2ccc(Cl)cc21 [CHLORPROMAZINE] | 5.9 |  | 
